Data as given in ChEMBL document CHEMBL4184143 (J Med Chem, 2017).
The source made the active and inactive calls. The calls are words filed in the database; no cut-off is given here.

Tests used:
[1] = target: T1, Bromodomain-containing protein 4 (Homo sapiens, UniProt O60885); assay: Inhibition of FAM-labeled ZBA248 binding to recombinant human N-terminal His6-tagged BRD4 bromodomain 2 (333 to 460 residues) expressed in Rosetta2 DE3 cells after 30 mins by Flourescence polarization assay; format: biochemical
Mus musculus [2] = assay: Toxicity in SCID mouse implanted with human MDA-MB-231 cells assessed as weight loss at 40 mg/kg, po qd measured 2 to 3 times weekly during treatment and weekly post dose; format: organism-based; conditions: in vivo
Method in brief: (§1)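 At ~100 mm3, mice were randomized to treatment or vehicle control. Tumors were measured by electronic calipers. Animals were checked daily for signs of toxicity and weighed 2–3 times weekly on treatment, then at least weekly afterwards.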

[3] = Half life in Sprague-Dawley rat at 5 mg/kg, iv by LC/MS method; format: ADME, organism-based; conditions: in vivo
[4] = AUC (0 to t) in Sprague-Dawley rat at 5 mg/kg, iv by LC/MS method; format: ADME, organism-based; conditions: in vivo
Method in brief: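 Sprague Dawley rats were dosed iv at 5 mg/kg or orally at 25 mg/kg, with compound dissolved in 20% (v/v) PCP/70% (v/v) PBS vehicle. Blood was drawn by catheter at 0, 5, 15, 30 min and 1, 2, 4, 6, 8, 24 h and spun to plasma, which was stored at −80 °C. Plasma drug was quantified by a validated LC–MS/MS method, and parameters were derived noncompartmentally.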

Mus musculus [5] = assay: Half life in SCID mouse at 5 mg/kg, iv by LC/MS method; format: ADME, organism-based; conditions: in vivo
[6] = AUC (0 to t) in SCID mouse at 5 mg/kg, iv by LC/MS method; format: ADME, organism-based; conditions: in vivo
Method in brief: (§2)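 Mouse plasma samples were stored at −80 °C. Drug levels were quantified by a validated LC–MS/MS method, and pharmacokinetic parameters were calculated by noncompartmental analysis.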

Mus musculus [7] = assay: Volume of distribution at steady state in SCID mouse at 5 mg/kg, iv by LC/MS method; format: ADME, organism-based; conditions: in vivo
[8] = Half life in SCID mouse at 25 mg/kg, po by LC/MS method; format: ADME, organism-based; conditions: in vivo
[9] = AUC (0 to t) in SCID mouse at 25 mg/kg, po by LC/MS method; format: ADME, organism-based; conditions: in vivo; method in brief: as §2
[10] = Half life in CD1 mouse liver microsomes at 1 uM by LC/MS method; format: ADME, microsome
[11] = Half life in human liver microsomes at 1 uM by LC/MS method; format: ADME, microsome
[12] = target: Bromodomain-containing protein 2 (Homo sapiens, UniProt P25440); assay: Binding affinity to human partial length BRD2 bromodomain 1 long isoform (72 to 205 residues) expressed in bacterial expression system by BROMOscan assay
[13] = target: T1, Bromodomain-containing protein 4; assay: Binding affinity to recombinant human BRD4 bromodomain 1 (44 to 168 residues) by BROMOscan assay
CREB-binding protein = CREB-binding protein (Homo sapiens, UniProt Q92793); assay: Binding affinity to human partial length CREBBP (R1081 to G1197 residues) expressed in bacterial expression system by BROMOscan assay
[14] = target: ATPase family AAA domain-containing protein 2 (Homo sapiens, UniProt Q6PL18); assay: Binding affinity to human partial length ATAD2A (Q981 to R1108 residues) expressed in bacterial expression system by BROMOscan assay
[15] = target: Bromodomain adjacent to zinc finger domain protein 2B (Homo sapiens, UniProt Q9UIF8); assay: Binding affinity to human partial length BAZ2B (S2054 to S2168 residues) expressed in bacterial expression system by BROMOscan assay
[16] = target: Bromodomain-containing protein 7 (Homo sapiens, UniProt Q9NPI1); assay: Binding affinity to human partial length BRD7 (L125 to R254 residues) expressed in […] expression system by BROMOscan assay
[17] = target: Bromodomain-containing protein 8 (Homo sapiens, UniProt Q9H0E9); assay: Binding affinity to human partial length BRD8 bromodomain 2 (D1095 to F1235 residues) expressed in mammalian expression system by BROMOscan assay
[18] = target: Bromodomain-containing protein 9 (Homo sapiens, UniProt Q9H8M2); assay: Binding affinity to human partial length BRD9 (R130 to V259 residues) expressed in bacterial expression system by BROMOscan assay
[19] = target: Bromodomain and PHD finger-containing protein 3 (Homo sapiens, UniProt Q9ULD4); assay: Binding affinity to human partial length BRPF3 (E588 to G701 residues) expressed in bacterial expression system by BROMOscan assay
Protein polybromo-1 = Protein polybromo-1 (Homo sapiens, UniProt Q86U86); assay: Binding affinity to human partial length PBRM1 bromodomain 5 (S645 to D766 residues) expressed in bacterial expression system by BROMOscan assay
[20] = target: SWI/SNF-related matrix-associated actin-dependent regulator of chromatin subfamily A member 2 (Homo sapiens, UniProt P51531); assay: Binding affinity to human partial length SMARCA2 (S1377 to Q1486 residues) expressed in bacterial expression system by BROMOscan assay
[21] = target: SWI/SNF-related matrix-associated actin-dependent regulator of chromatin subfamily A member 4 (Homo sapiens, UniProt P51532); assay: Binding affinity to human partial length SMARCA4 (A1448 to S1575 residues) expressed in bacterial expression system by BROMOscan assay
[22] = target: Transcription intermediary factor 1-alpha (Homo sapiens, UniProt O15164); assay: Binding affinity to human partial length TRIM24 expressed in bacterial expression system by BROMOscan assay
HBL-100 = assay: Cytotoxicity against human HBL100 cells assessed as cell growth inhibition after 4 days by WST-8 assay; format: functional, cell-based; conditions: HBL-100, 96 h
Method in brief: (§3)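 Breast cancer cells were seeded at 3,000 cells/well, treated with serially diluted compound in medium and cultured for 4 days. Growth was read by WST-8 (10% v/v final, 1–3 h) at 450 nm. Readings were normalized to DMSO-treated cells, and IC50 was obtained by nonlinear regression.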

HCC1143 = assay: Cytotoxicity against human HCC1143 cells assessed as cell growth inhibition after 4 days by WST-8 assay; format: functional, cell-based; conditions: HCC1143, 96 h; method in brief: as §3
HCC1937 = assay: Cytotoxicity against human HCC1937 cells assessed as cell growth inhibition after 4 days by WST-8 assay; format: functional, cell-based; conditions: HCC1937, 96 h; method in brief: as §3
Mus musculus [23] = assay: Toxicity in SCID mouse implanted with human MV4-11 cells at 50 mg/kg, po qd measured 2 to 3 times weekly during treatment and once weekly post dose; format: organism-based; conditions: in vivo; method in brief: as §1
MDA-MB-231 = assay: Antitumor activity against human MDA-MB-231 cells xenografted in SCID mouse assessed as tumor growth inhibition at 40 mg/kg, po qd measured 2 to 3 times weekly during treatment and weekly post dose; format: functional, organism-based; method in brief: as §1
MV4-11 = assay: Inhibition of BET bromodomain in human MV4-11 cells assessed as upregulation of p21 protein level after 24 hrs by Western blot method; format: cell-based
Method in brief: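 MV4;11 cells were exposed to compound for 24 h and lysed in RIPA buffer with protease inhibitors. Lysates were separated on 4–20% SDS-PAGE, blotted to PVDF and probed for PARP, cleaved PARP and p21, with β-actin as loading control.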

Chain of ATPase family AAA domain-containing protein 2 (Q6PL18 whole entry, the tested form may be a part): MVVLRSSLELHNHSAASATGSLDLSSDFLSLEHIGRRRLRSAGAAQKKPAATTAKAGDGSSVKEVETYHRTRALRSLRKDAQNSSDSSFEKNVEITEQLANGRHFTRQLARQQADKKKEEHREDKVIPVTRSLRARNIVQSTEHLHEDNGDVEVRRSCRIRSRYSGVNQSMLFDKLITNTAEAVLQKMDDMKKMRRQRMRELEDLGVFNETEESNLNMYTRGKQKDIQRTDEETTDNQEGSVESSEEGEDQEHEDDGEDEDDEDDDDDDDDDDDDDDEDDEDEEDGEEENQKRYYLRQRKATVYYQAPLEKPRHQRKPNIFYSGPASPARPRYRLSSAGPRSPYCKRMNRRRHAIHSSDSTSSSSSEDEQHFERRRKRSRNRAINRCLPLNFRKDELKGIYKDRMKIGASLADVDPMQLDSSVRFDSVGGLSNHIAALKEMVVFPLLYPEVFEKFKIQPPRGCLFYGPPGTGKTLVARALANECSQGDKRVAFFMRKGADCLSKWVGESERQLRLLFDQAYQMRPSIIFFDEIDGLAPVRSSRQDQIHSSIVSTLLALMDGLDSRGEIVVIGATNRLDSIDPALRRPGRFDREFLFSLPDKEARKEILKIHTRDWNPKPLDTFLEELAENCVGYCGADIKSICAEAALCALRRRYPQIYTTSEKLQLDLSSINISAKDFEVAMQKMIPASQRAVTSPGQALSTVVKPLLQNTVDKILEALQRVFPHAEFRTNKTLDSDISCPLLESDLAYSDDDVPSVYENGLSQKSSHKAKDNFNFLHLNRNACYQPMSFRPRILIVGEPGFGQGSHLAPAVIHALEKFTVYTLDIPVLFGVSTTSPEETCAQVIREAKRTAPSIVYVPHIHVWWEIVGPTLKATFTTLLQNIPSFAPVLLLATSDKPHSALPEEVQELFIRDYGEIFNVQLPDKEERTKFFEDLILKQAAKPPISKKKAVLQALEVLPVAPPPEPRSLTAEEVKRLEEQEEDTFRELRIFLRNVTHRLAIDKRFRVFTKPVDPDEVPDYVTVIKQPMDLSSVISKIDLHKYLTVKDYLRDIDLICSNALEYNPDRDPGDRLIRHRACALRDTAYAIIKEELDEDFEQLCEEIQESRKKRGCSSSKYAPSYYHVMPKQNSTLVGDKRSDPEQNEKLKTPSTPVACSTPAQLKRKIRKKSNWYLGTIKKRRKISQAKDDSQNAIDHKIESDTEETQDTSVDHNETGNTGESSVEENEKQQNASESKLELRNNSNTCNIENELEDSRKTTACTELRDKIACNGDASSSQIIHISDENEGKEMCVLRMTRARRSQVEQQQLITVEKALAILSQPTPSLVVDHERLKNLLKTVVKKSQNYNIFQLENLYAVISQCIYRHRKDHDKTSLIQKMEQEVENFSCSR
Chain of Protein polybromo-1 (Q86U86 whole entry, the tested form may be a part): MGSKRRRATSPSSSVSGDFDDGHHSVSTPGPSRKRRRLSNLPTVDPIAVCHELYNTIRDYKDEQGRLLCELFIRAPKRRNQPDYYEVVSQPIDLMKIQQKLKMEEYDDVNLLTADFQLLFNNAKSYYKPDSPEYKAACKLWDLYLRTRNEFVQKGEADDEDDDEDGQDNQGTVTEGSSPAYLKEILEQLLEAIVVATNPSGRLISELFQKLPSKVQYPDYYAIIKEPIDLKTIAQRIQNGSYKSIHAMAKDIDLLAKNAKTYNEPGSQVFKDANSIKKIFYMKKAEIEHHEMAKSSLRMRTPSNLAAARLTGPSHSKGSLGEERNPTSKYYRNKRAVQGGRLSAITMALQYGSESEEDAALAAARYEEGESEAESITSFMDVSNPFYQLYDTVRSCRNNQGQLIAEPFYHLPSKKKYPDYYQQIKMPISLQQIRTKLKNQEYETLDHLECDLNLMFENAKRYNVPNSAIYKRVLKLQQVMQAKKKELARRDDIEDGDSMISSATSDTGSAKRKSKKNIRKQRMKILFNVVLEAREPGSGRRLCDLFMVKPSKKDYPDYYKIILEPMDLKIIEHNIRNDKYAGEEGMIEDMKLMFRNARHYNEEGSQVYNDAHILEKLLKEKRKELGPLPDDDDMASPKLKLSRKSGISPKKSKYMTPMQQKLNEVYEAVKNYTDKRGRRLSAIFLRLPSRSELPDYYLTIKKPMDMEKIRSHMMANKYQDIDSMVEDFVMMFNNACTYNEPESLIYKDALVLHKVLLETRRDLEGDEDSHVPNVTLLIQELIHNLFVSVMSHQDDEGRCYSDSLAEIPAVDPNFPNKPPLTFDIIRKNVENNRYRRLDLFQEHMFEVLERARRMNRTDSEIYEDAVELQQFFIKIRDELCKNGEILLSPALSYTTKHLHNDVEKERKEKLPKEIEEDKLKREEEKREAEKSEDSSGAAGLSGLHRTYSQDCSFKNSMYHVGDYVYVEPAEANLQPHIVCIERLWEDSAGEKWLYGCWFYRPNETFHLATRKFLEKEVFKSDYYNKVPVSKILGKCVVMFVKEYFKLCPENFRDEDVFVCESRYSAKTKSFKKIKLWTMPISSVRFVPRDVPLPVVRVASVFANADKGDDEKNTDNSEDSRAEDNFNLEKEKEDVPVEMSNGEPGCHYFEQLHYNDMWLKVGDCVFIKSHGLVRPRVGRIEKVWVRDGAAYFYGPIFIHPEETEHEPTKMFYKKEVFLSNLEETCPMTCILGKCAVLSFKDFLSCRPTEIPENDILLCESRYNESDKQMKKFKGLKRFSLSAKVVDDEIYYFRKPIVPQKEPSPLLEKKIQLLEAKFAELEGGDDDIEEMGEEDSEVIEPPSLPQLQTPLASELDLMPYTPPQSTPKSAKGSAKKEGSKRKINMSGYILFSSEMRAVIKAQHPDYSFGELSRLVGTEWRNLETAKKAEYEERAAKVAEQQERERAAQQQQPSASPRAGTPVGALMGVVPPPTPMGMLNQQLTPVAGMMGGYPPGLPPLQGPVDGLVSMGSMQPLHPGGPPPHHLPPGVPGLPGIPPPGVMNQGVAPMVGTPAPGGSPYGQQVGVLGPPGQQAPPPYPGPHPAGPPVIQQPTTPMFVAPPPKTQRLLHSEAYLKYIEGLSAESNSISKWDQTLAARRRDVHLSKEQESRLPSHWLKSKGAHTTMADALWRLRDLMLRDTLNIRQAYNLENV
Chain of Bromodomain-containing protein 9 (Q9H8M2 whole entry, the tested form may be a part): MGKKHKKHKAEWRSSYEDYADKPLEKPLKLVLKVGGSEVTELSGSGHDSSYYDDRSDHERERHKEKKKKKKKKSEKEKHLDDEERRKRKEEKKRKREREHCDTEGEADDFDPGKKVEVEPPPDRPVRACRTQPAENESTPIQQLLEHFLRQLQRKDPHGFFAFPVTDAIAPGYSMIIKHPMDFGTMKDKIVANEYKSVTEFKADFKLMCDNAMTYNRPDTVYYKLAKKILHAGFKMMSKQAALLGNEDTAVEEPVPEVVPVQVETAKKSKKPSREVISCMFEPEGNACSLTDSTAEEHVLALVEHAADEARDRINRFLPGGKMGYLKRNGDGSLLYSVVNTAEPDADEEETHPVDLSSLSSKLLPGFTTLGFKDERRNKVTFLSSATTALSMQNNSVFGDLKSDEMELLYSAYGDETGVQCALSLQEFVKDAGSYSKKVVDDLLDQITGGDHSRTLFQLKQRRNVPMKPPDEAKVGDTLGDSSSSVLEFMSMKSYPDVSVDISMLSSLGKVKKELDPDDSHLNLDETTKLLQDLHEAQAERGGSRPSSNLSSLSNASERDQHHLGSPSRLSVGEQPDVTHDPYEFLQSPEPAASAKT
Chain of Bromodomain and PHD finger-containing protein 3 (Q9ULD4 whole entry, the tested form may be a part): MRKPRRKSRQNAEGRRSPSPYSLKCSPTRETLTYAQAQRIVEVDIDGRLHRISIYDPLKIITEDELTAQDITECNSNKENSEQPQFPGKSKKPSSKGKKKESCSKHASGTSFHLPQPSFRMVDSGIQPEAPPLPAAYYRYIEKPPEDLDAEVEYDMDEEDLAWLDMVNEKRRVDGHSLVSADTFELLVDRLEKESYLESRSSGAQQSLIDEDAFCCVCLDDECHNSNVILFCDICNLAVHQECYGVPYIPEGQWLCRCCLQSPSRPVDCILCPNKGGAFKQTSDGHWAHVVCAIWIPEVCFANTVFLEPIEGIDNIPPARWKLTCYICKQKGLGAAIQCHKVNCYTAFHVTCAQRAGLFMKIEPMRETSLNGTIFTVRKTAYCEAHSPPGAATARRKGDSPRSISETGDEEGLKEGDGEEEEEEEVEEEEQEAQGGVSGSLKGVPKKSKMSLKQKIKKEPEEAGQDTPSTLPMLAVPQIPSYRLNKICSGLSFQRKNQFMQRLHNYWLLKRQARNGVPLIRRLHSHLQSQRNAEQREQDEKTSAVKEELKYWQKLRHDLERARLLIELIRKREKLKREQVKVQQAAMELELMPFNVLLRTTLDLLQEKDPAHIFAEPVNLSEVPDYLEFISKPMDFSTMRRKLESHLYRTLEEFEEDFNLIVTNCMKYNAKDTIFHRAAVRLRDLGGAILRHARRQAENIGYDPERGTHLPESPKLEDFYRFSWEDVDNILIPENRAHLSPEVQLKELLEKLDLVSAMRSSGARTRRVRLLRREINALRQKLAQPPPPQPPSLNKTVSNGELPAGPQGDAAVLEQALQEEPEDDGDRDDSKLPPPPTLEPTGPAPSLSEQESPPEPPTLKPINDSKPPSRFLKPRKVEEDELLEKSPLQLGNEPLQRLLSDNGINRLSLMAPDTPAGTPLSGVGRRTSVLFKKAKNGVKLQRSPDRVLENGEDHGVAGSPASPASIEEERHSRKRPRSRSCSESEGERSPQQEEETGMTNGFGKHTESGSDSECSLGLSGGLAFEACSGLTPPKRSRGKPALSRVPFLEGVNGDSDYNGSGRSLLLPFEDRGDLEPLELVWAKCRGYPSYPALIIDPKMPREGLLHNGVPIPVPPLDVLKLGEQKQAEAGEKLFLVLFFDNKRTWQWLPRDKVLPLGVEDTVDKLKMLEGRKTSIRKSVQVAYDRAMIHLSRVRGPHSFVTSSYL

- IC50 [1]: 0.0072 µM
- Ki [1]: 0.0014 µM
- half-life [3]: 2.4 h
- AUC(0-t) [4]: 6340 ng·h/mL
- t1/2 (Mus musculus [5]): 0.5 h
- AUC(0-t) [6]: 3690 ng·h/mL
- Vdss (Mus musculus [7]): 2.75 L/kg
- half-life [8]: 1.6 h
- AUC(0-t) [9]: 9140 ng·h/mL
- t1/2 [10]: > 1 h
- t1/2 [11]: > 1 h
- Kd [12]: 0.0045 µM
- Kd [13]: 0.0084 µM
- Kd (CREB-binding protein): 0.52 µM
- Kd [14]: > 4 µM
- Kd [15]: > 4 µM
- Kd [16]: > 4 µM
- Kd [17]: > 4 µM
- Kd [18]: > 4 µM
- Kd [19]: > 4 µM
- Kd (Protein polybromo-1): > 4 µM
- Kd [20]: > 4 µM
- Kd [21]: > 4 µM
- Kd [22]: > 4 µM
Compound: COc1cc2c(cc1-c1c(C)noc1C)[nH]c1nc(C)nc(-c3ccnc4ccccc34)c12
- Activity (Mus musculus [2]): Non-Toxic
- IC50 (HBL-100): > 2 µM
- IC50 (HCC1143): > 2 µM
- IC50 (HCC1937): > 2 µM
- Activity (Mus musculus [23]): Non-Toxic
- TGI (MDA-MB-231): Active
- inhibition (MV4-11): Dose-dependent effect
